Measured values: paper PMC5511061 (ACS infectious diseases, 2017)

Legend:
[1] = system: HsAdoMetDC; details: human versus T. brucei enzyme; cited from earlier work
[2] = molecular target: T1, human AdoMetDC (HsAdoMetDC) (Homo sapiens, UniProt P17707); experiment: RapidFire-MS end-point AdoMetDC activity assay, human enzyme; assay type: biochemical
T1 sequence (P17707 1-334): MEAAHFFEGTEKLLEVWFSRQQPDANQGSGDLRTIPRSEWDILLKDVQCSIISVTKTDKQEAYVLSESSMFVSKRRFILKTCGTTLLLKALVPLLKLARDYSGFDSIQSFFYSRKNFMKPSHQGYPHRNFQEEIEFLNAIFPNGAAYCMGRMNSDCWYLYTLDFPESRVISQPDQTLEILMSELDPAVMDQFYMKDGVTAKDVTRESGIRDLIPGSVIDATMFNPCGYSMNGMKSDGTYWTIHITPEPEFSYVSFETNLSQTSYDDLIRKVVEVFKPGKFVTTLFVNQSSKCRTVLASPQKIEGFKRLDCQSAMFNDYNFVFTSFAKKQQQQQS

[3] = system: prozyme levels in T. brucei cells; experiment: Western blotting analysis of prozyme expression levels in treated cells; assay type: cell-based, Trypanosoma brucei; details: cells grown 24 h with 1–2 × EC50 of compound versus vehicle
How it was run: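 Bloodstream-form T. brucei treated 24 h with test compound; DMSO vehicle as neutral control and a reference AdoMetDC inhibitor as positive control. Cells harvested, lysed and run on SDS-PAGE. Blots probed with rabbit polyclonal anti-T. brucei prozyme (1000-fold dilution, Tris-buffered saline, 5% blocker). Membrane cut by molecular-weight marker; upper section probed with rabbit anti-BiP (100,000-fold) as loading control. Prozyme compared with vehicle.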

[4] = system: T. brucei cells; experiment: Rescue of cell growth inhibition with spermidine; assay type: cell-based, Trypanosoma brucei
[5] = system: P-glycoprotein (human MDR1); experiment: MDCKII-hMDR1 monolayer permeability assay; assay type: in vitro ADME; details: dog, MDCK-MDR1
[6] = In vitro metabolic stability in hepatic microsomes, mouse; assay type: in vitro ADME; details: male, CD-1, mouse
[7] = system: T. brucei brucei Lister 427 bloodstream-form (BSF) cells; experiment: T. brucei cell viability growth assay; assay type: cell-based, Trypanosoma brucei brucei
[8] = In vitro metabolic stability in hepatic microsomes, human; assay type: in vitro ADME; details: both

| SMILES | fold more potent against HsAdoMetDC [1] [fold] | IC50 [2] [nM] | Prozyme induction [3] | EC50 ([4]; Trypanosoma brucei, read-out: T. brucei cell EC50, – Spd) [nM] | rescue of cell growth inhibition by spermidine supplementation ([4]; over 100× EC50 concentrations of compound, 1 mM spermidine) | Papp A→B [5] [×10⁻⁶ cm/s] | half-life at 1 μM [6] [h] | EC50 fold below measured IC50 on the enzyme [7] [fold] | EC50 ([7]; Trypanosoma brucei, 48 h, read-out: T. brucei cell EC50) [nM] | half-life at 1 μM [8] [h] |
| --- | --- | --- | --- | --- | --- | --- | --- | --- | --- | --- |
| Cl.Cl.Cl.N=C(N)c1cccc(/C=N/N=C(\N)N/N=C/c2cccc(C(=N)N)c2)c1 [CGP 40215A] | 500 |  |  |  |  |  |  |  |  |  |
| Cc1nc2c(N)ncnc2n1[C@@H]1O[C@H](CN(C)C/C=C\CN)[C@@H](O)[C@H]1O [Compound 1] |  | 110 | yes | 0.3 | full rescue | 1.1 | > 1.5 | 100 | 1.8 | > 1.5 |
